From publication PMC11564280 (Clinical Drug Investigation, 2024)
Entries after “also recorded” stand apart in the source; their conditions may differ. Read-outs that look alike come from different tables or passages of the source.

Legend:
[1] = SAD study 5–405 mg; cited from earlier work
[2] = human plasma; cited from earlier work
[3] = Safety and tolerability, Japanese and Chinese participants together; type: in vivo, human
Procedure, shortened: (§1)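 Safety assessed at every visit in all randomized participants given ≥1 dose of drug or placebo (oral suspension once daily for 10 days, 3:1 randomization). Covered AE and SAE incidence and severity, vital signs, ECGs, laboratory tests and skin rash. Participants resided on site from day −1 to day 12, with visits on days 14, 16, 20 and 24. Rash graded by CTCAE; relatedness judged by the investigator.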

[4] = Safety and tolerability in healthy Chinese volunteers; type: in vivo, human; conditions: 5 mg once daily for 10 days, n = 6
Procedure, shortened: as §1

[5] = Safety and tolerability in healthy Japanese volunteers; type: in vivo, human; conditions: for Any AE / Any AE leading to discontinuation / Any SAE / Any possibly related AE / Death / Maculopapular rash: Japanese
Procedure, shortened: as §1

[6] = type: in vivo, human
Procedure, shortened: (§2)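 Healthy males aged 18–50 y, randomized 3:1 to active or placebo (single-blind). Oral suspension given once daily each morning after a ≥10 h fast for 10 days: Japanese cohorts 2.5, 5 or 10 mg, Chinese cohort 5 mg. K2EDTA blood drawn pre-dose and 0.25–12 h post-dose on days 1 and 10, plus 24–336 h. Urine pooled 0–3, 3–6, 6–9, 9–12 and 12–24 h on day 10. Plasma spun 1500g, 4 °C, 10 min; samples stored at −50 to −90 °C.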

[7] = type: in vivo, human; conditions: for Ae(0–last), cumulative amount excreted in urine / fe(0–last), fraction of dose excreted unchanged in urine: day 10; for Vd/F / half-life / CL renal: human, po; for Vd/F / half-life: plasma; for Ae(0–last), cumulative amount excreted in urine / fe(0–last), fraction of dose excreted unchanged in urine / CL renal: urine
Procedure, shortened: as §2

[8] = Stability of frozen plasma and urine pharmacokinetic samples; design: species or system human; conditions: stored frozen at − 50 to − 90 °C
[9] = Pharmacokinetics, Japanese and Chinese participants together or compared; type: in vivo, human
Procedure, shortened: as §2

[10] = cited from earlier work; for mean CL/F on the last study day: mainly white and Black/African American participants
[11] = 2.5 mg once daily for 10 days, n = 6
[12] = 5 mg once daily for 10 days, n = 6
[13] = 10 mg once daily for 10 days, n = 6
[14] = total mitiperstat 2.5, 5 or 10 mg, n = 18
[15] = Chinese, 5 mg oral once daily, day 10, n = 5, urine
[16] = Japanese, 2.5 mg oral once daily, n = 6
[17] = Japanese, 5 mg oral once daily, n = 5
[18] = Japanese, 10 mg oral once daily, n = 3

## C[C@@H](N)c1cc(Cl)ccc1Cn1c(=S)[nH]c(=O)c2[nH]ccc21 [Mitiperstat]
[1]
  dose proportionality of exposure (average AUC): increased proportionally with mitiperstat dose
[2]
  share of drug-related exposure in plasma: approximately 7%
[3]; Japanese and Chinese, 2.5–10 mg once daily for 10 days
  laboratory results, vital signs or electrocardiograms: No clinically significant trends or shifts from baseline
[3]; all cases of rash
  time to resolution of rash: ≤ 1 month
[3]; the other four participants who experienced rash
  day of rash occurrence: 9 days
[3]; three Japanese 10 mg, one Chinese 5 mg
  adverse events of rash of moderate intensity (maculopapular rash, CTCAE grade 2): Four
[4]
  Any AE: 2 (33.3) n (%)
  Any AE leading to discontinuation: 1 (16.7) n (%)
  Any SAE: 0 (0.0) n (%)
  Any possibly related AE: 2 (33.3) n (%)
  Death: 0 (0.0) n (%)
  Maculopapular rash: 1 (16.7) n (%)
[5]; [11]
  Any AE: 1 (16.7) n (%)
  Any AE leading to discontinuation: 0 (0.0) n (%)
  Any SAE: 0 (0.0) n (%)
  Any possibly related AE: 0 (0.0) n (%)
  Death: 0 (0.0) n (%)
  Maculopapular rash: 0 (0.0) n (%)
[5]; [12]
  Any AE: 2 (33.3) n (%)
  Any AE leading to discontinuation: 1 (16.7) n (%)
  Any SAE: 0 (0.0) n (%)
  Any possibly related AE: 1 (16.7) n (%)
  Death: 0 (0.0) n (%)
  Maculopapular rash: 1 (16.7) n (%)
[5]; [13]
  Any AE: 4 (66.7) n (%)
  Any AE leading to discontinuation: 3 (50.0) n (%)
  Any SAE: 0 (0.0) n (%)
  Any possibly related AE: 3 (50.0) n (%)
  Death: 0 (0.0) n (%)
  Maculopapular rash: 3 (50.0) n (%)
[5]; [14]
  Any AE: 7 (38.9) n (%)
  Any AE leading to discontinuation: 4 (22.2) n (%)
  Any SAE: 0 (0.0) n (%)
  Any possibly related AE: 4 (22.2) n (%)
  Death: 0 (0.0) n (%)
  Maculopapular rash: 4 (22.2) n (%)
[5]; Participant receiving 5 mg
  day of rash occurrence: 4 days
[6]; [15]
  Ae(0–last), cumulative amount excreted in urine: 2.48 (0.53) mg
  fe(0–last), fraction of dose excreted unchanged in urine: 49.59 (10.62) %
[6]; human, plasma, po, 5 mg
  Vd/F: 1960 L
  half-life: 55.4 h
[6]; human, urine, po, 5 mg
  CL renal: 200 mL/min
[7]; [16]
  Ae(0–last), cumulative amount excreted in urine: 1.20 (0.29) mg
  fe(0–last), fraction of dose excreted unchanged in urine: 47.94 (11.55) %
[7]; [17]
  Ae(0–last), cumulative amount excreted in urine: 2.56 (0.72) mg
  fe(0–last), fraction of dose excreted unchanged in urine: 51.14 (14.31) %
[7]; [18]
  Ae(0–last), cumulative amount excreted in urine: 6.29 (1.77) mg
  fe(0–last), fraction of dose excreted unchanged in urine: 62.94 (17.71) %
[7]; Japanese, 2.5–10 mg range
  dose proportionality of exposure (AUC, Ctrough and Cmax): dose proportional; also recorded: increased proportionally with dose
[7]; 2.5 mg
  Vd/F: 2300 L
  half-life: 50.2 h
  CL renal: 248 mL/min
[7]; 5 mg
  Vd/F: 2170 L
  half-life: 57.8 h
  CL renal: 215 mL/min
[7]; 10 mg
  Vd/F: 2250 L
  half-life: 56.4 h
  CL renal: 282 mL/min
[8]; plasma
  known stability period of study samples: 438 days
[8]; urine
  known stability period of study samples: 439 days
[9]; Japanese and Chinese cohorts receiving 5 mg
  mean CL/F on the last study day: 25.3 L/h
[9]; Japanese and Chinese, once-daily oral dosing
  time to steady state: ≤ 10 days
[9]; Japanese and Chinese, trough concentrations
  time to steady state by visual interpretation: approximately 7 days
[9]; both Japanese and Chinese participants
  renal clearance as share of apparent total clearance: approximately 50%
[9]; day 10, Japanese and Chinese, range of group medians
  median time to Cmax: 1.02 to 2.00 h
[9]; human, plasma, po
  half-life: 50.2 to 57.8 h
[10]; MAD study 5–45 mg, last day of dosing
  dose proportionality of AUC and Cmax: approximately proportional to dose
[10]; healthy participants
  time to Cmax: approximately 1 h
[10]; 5 mg
  mean CL/F on the last study day: 22.8 L/h
[10]; 10 mg
  mean CL/F on the last study day: 20.6 L/h
